Our source for the Activity and IC50 values is ChEMBL document CHEMBL1151701, “Discovery of new pyridoacridine alkaloids from Lissoclinum cf. badium that inhibit the ubiquitin ligase activity of Hdm2 and stabilize p53” (Bioorg Med Chem, 2008).

The source made the active and inactive calls. The rule behind the calls is not given here.

For series [1], the target named is T1, E3 ubiquitin-protein ligase Mdm2 (Homo sapiens, UniProt Q00987). The experiment in a line: Inhibition of Hdm2-mediated p53 degradation in human U2OS cells co-transfected with p53-Hdm2 at 50 uM after 8 hrs by immunoblotting. The format is cell-based. Background: A western blot detects proteins with antibodies after separation by electrophoresis.
Target sequence in this assay (Q00987 whole entry, looked up): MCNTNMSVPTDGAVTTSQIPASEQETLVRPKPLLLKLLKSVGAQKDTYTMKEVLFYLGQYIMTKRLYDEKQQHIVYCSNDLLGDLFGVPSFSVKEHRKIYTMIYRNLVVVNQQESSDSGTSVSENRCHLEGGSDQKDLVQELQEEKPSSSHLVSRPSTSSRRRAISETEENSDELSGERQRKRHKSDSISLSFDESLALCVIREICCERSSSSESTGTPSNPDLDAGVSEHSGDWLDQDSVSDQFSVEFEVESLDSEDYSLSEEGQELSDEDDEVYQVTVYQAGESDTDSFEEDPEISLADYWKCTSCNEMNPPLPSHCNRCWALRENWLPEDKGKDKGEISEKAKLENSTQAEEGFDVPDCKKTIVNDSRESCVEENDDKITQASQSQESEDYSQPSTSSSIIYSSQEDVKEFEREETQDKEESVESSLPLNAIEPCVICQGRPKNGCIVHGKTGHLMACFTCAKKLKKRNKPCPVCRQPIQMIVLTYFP
Series [2] relates to HCT-116. The experiment in a line: Cytotoxicity against p53-deficient human HCT 116 cells at 5 to 20 uM after 20 hrs by trypan blue exclusion assay. The format is functional, cell-based.
The target in series [3] is T1, E3 ubiquitin-protein ligase Mdm2. The experiment in a line: Inhibition of GST fused human Hdm2 in human RPE cells assessed as increase in p53 level after 8 hrs by immunoblotting. The format is cell-based. The method in brief:
(§1)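 Tert-immortalized human retinal pigment epithelial (RPE) cells exposed to compound (1–10 µM) or 50 µM ALLN for 8 h. Cells lysed in RIPA buffer, post-nuclear supernatants resolved by SDS-PAGE, then immunoblotted for p53, Hdm2 and β-actin as loading control.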
Target sequence in this assay (Q00987 whole entry, looked up): as above

The next series relates to A9. The series is described as follows: Cytotoxicity against p53-deficient mouse A9 cells at 5 to 20 uM after 20 hrs by trypan blue exclusion assay. The series is classed as cell-based. The note with it: a9, 20 h. The method in brief:
(§2)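 p53-deficient (A9) and wild-type p53 (C8) mouse embryo fibroblasts treated 20 h with compound at 5–20 µM. Cell death by trypan blue exclusion. Mean and standard deviation of three independent experiments.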

Series [4] has as its target T1, E3 ubiquitin-protein ligase Mdm2. The series is described as follows: Inhibition of GST fused human Hdm2 in human RPE cells at 10 uM after 8 hrs by immunoblotting.
Target sequence in this assay (Q00987 whole entry, looked up): as above
Series [5] shares this target. The experiment in a line: Inhibition of GST fused human Hdm2 expressed in p53 and mdm2-deficient mouse embryo fibroblasts under control of p53-independent promotor at 10 uM after 8 hrs by immunoblotting. Summed up: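 p53−/−mdm2−/− mouse embryo fibroblasts transiently transfected with Hdm2 plasmid under a CMV promoter. 48 h later they were treated with 10 µM compound for 8 h, and Hdm2 and β-actin were measured by immunoblotting.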
Target sequence in this assay (Q00987 whole entry, looked up): as above

Series [6] shares this target. The series is described as follows: Inhibition of GST fused human Hdm2 in human RPE cells assessed as increase in p53 level at 10 uM after 8 hrs by immunoblotting.
Target sequence in this assay (Q00987 whole entry, looked up): as above
Series [7] deals with HCT-116. The experiment in a line: Cytotoxicity against p53-proficient human HCT 116 cells at 5 to 20 uM after 20 hrs by trypan blue exclusion assay. The format is functional, cell-based.
The target of series [8] is T1, E3 ubiquitin-protein ligase Mdm2. The series is described as follows: Inhibition of GST fused human Hdm2 in human RPE cells after 8 hrs by immunoblotting. The format is cell-based. The method in brief:
as §1
Target sequence in this assay (Q00987 whole entry, looked up): as above

Another series concerns U2OS. The experiment in a line: Induction of apoptosis in human U2OS cells assessed as activation of p53-dependent transactivation by luciferase reporter gene assay at 1 to 10 uM after 22 hrs. The format is functional, cell-based. The method in brief:
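U2OS-pG13 p53-reporter cells incubated 22 h with compound (1–10 µM) or 1 µg/ml adriamycin. Cells lysed in reporter lysis buffer and spun at 14,000 g for 20 min; luciferase activity of supernatant read as RLU. Mean and standard deviation of three independent experiments.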
(In general: Reporter assays use an easily measured gene product as a stand-in for the process of interest.)

Series [9] deals with T1, E3 ubiquitin-protein ligase Mdm2. The experiment in a line: Inhibition of GST fused human Hdm2 in human HCT 116 cells expressing wild type p53 assessed as prevention of N-acetyl-leucyl-leucyl-norleucinal-induced accumulation of ubiquitylated p53 accumulation. The format is cell-based.
Series [10] in a line: Cytotoxicity against human RPE cells transformed with adenovirus E1A at 3 to 25 uM after 17 hrs by trypan blue exclusion assay. The format is cell-based. The method in brief: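 Parental RPE and adenovirus E1A-transformed RPE cells incubated 17 h with compound (3–25 µM) or 1 µg/ml adriamycin. Cell death scored by trypan blue exclusion. Mean and standard deviation of three independent experiments.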

The nature of series [11]: Cytotoxicity against wild type p53-proficient mouse C8 cells at 5 to 20 uM after 20 hrs by trypan blue exclusion assay. The series is classed as cell-based. The note with it: c8, 20 h. Summed up:
as §2

Series [12] concerns the target T1, E3 ubiquitin-protein ligase Mdm2. The experiment in a line: Inhibition of Hdm2-mediated p53 degradation in human U2-OS cells co-transfected with p53-Hdm2 after 8 hrs by immunoblotting. The series is classed as cell-based. Particulars: U2OS.
Series [13] has the same target. The experiment in a line: Inhibition of GST fused human Hdm2 assessed as polyubiquitylation by electrochemiluminescence assay. The method in brief:
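Cell-free ubiquitylation. Lysate GST-Hdm2 captured on glutathione-coated wells for 1 h at RT. E1/UbcH5B were pre-charged with ubiquitin, ATP and DTT in PBS for 30 min, then added with sample for 30 min at RT. Read-out was ruthenium anti-polyubiquitin electrochemiluminescence, normalised between no-inhibitor (0%) and EDTA (100%). Tested at 100–0.02 µg/mL in quadruplicate.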
Target sequence in this assay (Q00987 whole entry): as the sequence (Q00987 whole entry, looked up) above

Series [14] shares this target. The series is described as follows: Inhibition of GST fused human Hdm2 in human RPE cells assessed as increase in p53 level at 1 to 10 uM after 8 hrs by immunoblotting. The format is cell-based. The method in brief: as §1
For series [15] the target is unchanged. The series is described as follows: Inhibition of GST fused human Hdm2 in human RPE cells at 1 to 10 uM after 8 hrs by immunoblotting. The format is cell-based. Summed up: as §1
Series [16] in a line: Cytotoxicity against human RPE cells assessed as increase in p53 level at 10 uM after 8 hrs by immunoblotting. The format is cell-based. Summed up:
as §1

Series [17] is described as follows: Cytotoxicity against human RPE cells at 10 uM. The format is cell-based. Summed up: as §1
For series [18], the target named is T1, E3 ubiquitin-protein ligase Mdm2. The experiment in a line: Inhibition of GST fused human Hdm2 in human RPE cells assessed as increase in p53 level at 1 uM after 8 hrs by immunoblotting. The series is classed as cell-based. Summed up: as §1

Broadly, the IC50 is the point on the concentration scale where inhibition reaches its midpoint.

On to `NCCc1c2c(c3nccc4c3c1Nc1ccccc1-4)OCS2` [LISSOCLINIDINE B], for which the result (in [1]; in the series with HCT-116 [2]) was inactive. The Activity result in series [3] was “Dose-dependent effect”; with A9, “Not Active”; in series [8] it was “Dose-dependent effect”; in the series with U2OS it was “Dose-dependent effect”; in series [10] it was “Dose-dependent effect”; in series [11] it was “Active”. Moreover, in series [12], the Activity entry was “Dose-dependent effect”. The result (in series [4]; in [5]; in [6]; in the series on HCT-116 [7]; in series [9]) was Active.

Regarding `COc1c(C)c(CCN(C)C)c2c(c1OC)SSSSS2`, the IC50 in series [13] amounted to 121 µM. For the same compound, the outcome in series [14] and in [15] was inactive.

On to `CSC1=C(CCN)c2nc3ccccc3c3ccnc(c23)C1=O` [DIPLAMINE B], for which, in series [13], the IC50 is 101 µM. For the same compound, the Activity entry in series [3] and in [8] was “Dose-dependent effect” each time. Further, the outcome in [4], in [5] and in series [6] was Active.

For `COc1cc(CCN)c2c(c1OC)SSSSS2` [VARACIN], the IC50 in [13] was over 295 µM. In addition, the outcome in [14] and in series [15] was inactive.

As to `COc1cc(CCN(C)C)c2c(c1O)SSSSS2` [ISOLISSOCLINOTOXIN B], the IC50 in series [13] came to 58.6 µM. In addition, the values for the Activity result in series [16] and in series [17] were “Active” and “Toxic”, respectively. For the same compound, in series [18], the outcome was inactive.
